Data as given in ChEMBL document CHEMBL2016452, “Flavones and structurally related 4-chromenones inhibit carbonic anhydrases by a different mechanism of action compared to coumarins” (Bioorg Med Chem Lett, 2012).

Experiments:
Carbonic anhydrase 12 [1] = target: T1, Carbonic anhydrase 12 (Homo sapiens, UniProt O43570); assay: Inhibition of transmembrane tumor-associated human carbonic anhydrase 12 preincubated for 15 mins by stopped flow CO2 hydration assay
Outline: (§1)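 Stopped-flow CO2 hydration, with phenol red 0.2 mM as indicator at 557 nm. Buffer 20 mM Hepes pH 7.5 with 20 mM NaClO4. Initial rates measured over 10–100 s, with uncatalyzed rate subtracted. Inhibitor stock 0.1 mM in water, diluted with assay buffer. Enzyme and inhibitor preincubated 15 min at room temperature. KI by non-linear least squares, mean of at least three determinations.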

Carbonic anhydrase 9 [2] = target: T2, Carbonic anhydrase 9 (Homo sapiens, UniProt Q16790); assay: Inhibition of transmembrane tumor-associated human carbonic anhydrase 9 preincubated for 15 mins by stopped flow CO2 hydration assay; outline: as §1
Carbonic anhydrase 15 = target: T3, Carbonic anhydrase 15 (Mus musculus, UniProt Q99N23); assay: Inhibition of mouse carbonic anhydrase 15 preincubated for 15 mins by stopped flow CO2 hydration assay; outline: as §1
T3 sequence (Q99N23 whole entry): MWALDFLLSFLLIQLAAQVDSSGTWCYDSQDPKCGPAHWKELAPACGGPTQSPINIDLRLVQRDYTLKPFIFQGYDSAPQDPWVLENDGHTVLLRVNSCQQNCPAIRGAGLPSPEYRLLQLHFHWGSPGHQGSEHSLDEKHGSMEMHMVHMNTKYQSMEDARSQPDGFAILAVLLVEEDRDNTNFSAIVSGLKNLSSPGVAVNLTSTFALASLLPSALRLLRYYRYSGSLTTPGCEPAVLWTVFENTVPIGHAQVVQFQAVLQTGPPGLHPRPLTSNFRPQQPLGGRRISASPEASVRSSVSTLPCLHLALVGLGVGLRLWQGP

Carbonic anhydrase 7 = Carbonic anhydrase 7 (Homo sapiens, UniProt P43166); assay: Inhibition of human carbonic anhydrase 7 preincubated for 15 mins by stopped flow CO2 hydration assay; outline: as §1
Carbonic anhydrase 14 = Carbonic anhydrase 14 (Homo sapiens, UniProt Q9ULX7); assay: Inhibition of human carbonic anhydrase 14 preincubated for 15 mins by stopped flow CO2 hydration assay
Carbonic anhydrase 2 [3] = target: T4, Carbonic anhydrase 2 (Homo sapiens, UniProt P00918); assay: Inhibition of cytosolic human carbonic anhydrase 2 preincubated for 15 mins by stopped flow CO2 hydration assay
Carbonic anhydrase 3 = Carbonic anhydrase 3 (Homo sapiens, UniProt P07451); assay: Inhibition of human carbonic anhydrase 3 preincubated for 15 mins by stopped flow CO2 hydration assay
[4] = target: Carbonic anhydrase 5B, mitochondrial (Homo sapiens, UniProt Q9Y2D0); assay: Inhibition of human carbonic anhydrase 5b preincubated for 15 mins by stopped flow CO2 hydration assay
Carbonic anhydrase 4 = Carbonic anhydrase 4 (Homo sapiens, UniProt P22748); assay: Inhibition of human carbonic anhydrase 4 preincubated for 15 mins by stopped flow CO2 hydration assay
[5] = target: Carbonic anhydrase 5A, mitochondrial (Homo sapiens, UniProt P35218); assay: Inhibition of human carbonic anhydrase 5a preincubated for 15 mins by stopped flow CO2 hydration assay
Carbonic anhydrase 6 = Carbonic anhydrase 6 (Homo sapiens, UniProt P23280); assay: Inhibition of human carbonic anhydrase 6 preincubated for 15 mins by stopped flow CO2 hydration assay
Carbonic anhydrase 13 = Carbonic anhydrase 13 (Homo sapiens, UniProt Q8N1Q1); assay: Inhibition of human carbonic anhydrase 13 preincubated for 15 mins by stopped flow CO2 hydration assay
Carbonic anhydrase 2 [6] = target: T4, Carbonic anhydrase 2; assay: Inhibition of cytosolic human carbonic anhydrase 2 preincubated for 12 hrs by stopped flow CO2 hydration assay
Outline: (§2)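 Stopped-flow CO2 hydration, with phenol red 0.2 mM as indicator read at 557 nm. Buffer 20 mM Hepes pH 7.5 with 20 mM NaClO4 for ionic strength. Initial rates followed for 10–100 s, with uncatalyzed rates subtracted. Inhibitor stock 0.1 mM in water, diluted in assay buffer. Enzyme and inhibitor preincubated 12 h at 4 °C. KI by non-linear least squares, mean of at least three determinations.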

Carbonic anhydrase 1 [7] = target: T5, Carbonic anhydrase 1 (Homo sapiens, UniProt P00915); assay: Inhibition of cytosolic human carbonic anhydrase 1 preincubated for 12 hrs by stopped flow CO2 hydration assay; outline: as §2
Carbonic anhydrase 1 [8] = target: T5, Carbonic anhydrase 1; assay: Inhibition of cytosolic human carbonic anhydrase 1 preincubated for 15 mins by stopped flow CO2 hydration assay
Carbonic anhydrase 12 [9] = target: T1, Carbonic anhydrase 12; assay: Inhibition of transmembrane tumor-associated human carbonic anhydrase 12 preincubated for 12 hrs by stopped flow CO2 hydration assay; outline: as §2
Carbonic anhydrase 9 [10] = target: T2, Carbonic anhydrase 9; assay: Inhibition of transmembrane tumor-associated human carbonic anhydrase 9 preincubated for 12 hrs by stopped flow CO2 hydration assay; outline: as §2

Sequence of Carbonic anhydrase 7 (P43166 whole entry): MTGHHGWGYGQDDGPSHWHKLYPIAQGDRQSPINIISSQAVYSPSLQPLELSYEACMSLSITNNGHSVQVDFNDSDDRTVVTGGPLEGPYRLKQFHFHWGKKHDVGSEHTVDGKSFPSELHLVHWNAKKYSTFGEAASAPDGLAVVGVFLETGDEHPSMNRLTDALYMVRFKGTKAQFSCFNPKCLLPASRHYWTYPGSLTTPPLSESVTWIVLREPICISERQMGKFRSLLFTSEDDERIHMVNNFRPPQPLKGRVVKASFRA
T1 sequence (O43570 whole entry): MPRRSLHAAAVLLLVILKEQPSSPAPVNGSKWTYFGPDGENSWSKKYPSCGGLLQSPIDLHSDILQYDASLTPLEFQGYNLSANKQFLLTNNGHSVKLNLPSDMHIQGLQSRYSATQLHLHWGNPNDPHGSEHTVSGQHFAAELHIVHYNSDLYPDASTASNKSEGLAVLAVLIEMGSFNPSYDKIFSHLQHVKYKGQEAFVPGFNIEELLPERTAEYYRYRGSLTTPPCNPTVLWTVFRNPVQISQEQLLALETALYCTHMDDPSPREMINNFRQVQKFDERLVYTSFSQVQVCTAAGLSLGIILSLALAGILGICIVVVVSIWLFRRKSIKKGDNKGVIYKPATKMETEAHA
T5 sequence (P00915 whole entry): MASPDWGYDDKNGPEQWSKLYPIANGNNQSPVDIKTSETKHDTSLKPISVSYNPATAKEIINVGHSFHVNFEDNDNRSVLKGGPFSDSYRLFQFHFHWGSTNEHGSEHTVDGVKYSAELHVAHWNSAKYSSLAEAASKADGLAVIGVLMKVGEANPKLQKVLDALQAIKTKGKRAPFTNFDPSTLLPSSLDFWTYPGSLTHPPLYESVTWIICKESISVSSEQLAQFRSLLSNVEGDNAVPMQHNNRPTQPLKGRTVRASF
Sequence of Carbonic anhydrase 5A, mitochondrial (P35218 whole entry): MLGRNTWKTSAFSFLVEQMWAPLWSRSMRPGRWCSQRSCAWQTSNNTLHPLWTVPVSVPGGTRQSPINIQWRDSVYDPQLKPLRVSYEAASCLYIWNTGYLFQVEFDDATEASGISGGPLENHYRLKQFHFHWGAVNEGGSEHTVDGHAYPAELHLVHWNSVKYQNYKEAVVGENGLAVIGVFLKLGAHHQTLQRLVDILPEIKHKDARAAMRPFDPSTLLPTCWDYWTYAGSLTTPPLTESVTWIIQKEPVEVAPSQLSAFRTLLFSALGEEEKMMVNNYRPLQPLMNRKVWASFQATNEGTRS
Sequence of Carbonic anhydrase 6 (P23280 whole entry): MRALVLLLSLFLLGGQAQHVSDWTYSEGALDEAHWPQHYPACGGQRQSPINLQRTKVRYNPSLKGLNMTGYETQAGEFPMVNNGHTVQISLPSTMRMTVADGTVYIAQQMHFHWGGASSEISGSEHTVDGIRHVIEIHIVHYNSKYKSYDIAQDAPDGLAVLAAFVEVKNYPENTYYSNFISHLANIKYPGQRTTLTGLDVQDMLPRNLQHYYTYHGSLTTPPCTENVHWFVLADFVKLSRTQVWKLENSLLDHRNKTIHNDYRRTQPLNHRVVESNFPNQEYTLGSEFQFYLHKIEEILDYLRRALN
Sequence of Carbonic anhydrase 5B, mitochondrial (Q9Y2D0 whole entry): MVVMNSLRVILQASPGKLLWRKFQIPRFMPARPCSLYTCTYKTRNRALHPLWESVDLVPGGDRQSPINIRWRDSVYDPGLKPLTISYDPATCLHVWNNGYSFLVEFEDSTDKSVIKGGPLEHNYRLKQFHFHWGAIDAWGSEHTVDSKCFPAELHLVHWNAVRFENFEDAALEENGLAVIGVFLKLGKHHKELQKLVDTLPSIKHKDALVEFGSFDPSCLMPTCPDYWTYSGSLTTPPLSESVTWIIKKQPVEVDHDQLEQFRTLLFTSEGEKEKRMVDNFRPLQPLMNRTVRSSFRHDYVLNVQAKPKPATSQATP
Sequence of Carbonic anhydrase 3 (P07451 whole entry): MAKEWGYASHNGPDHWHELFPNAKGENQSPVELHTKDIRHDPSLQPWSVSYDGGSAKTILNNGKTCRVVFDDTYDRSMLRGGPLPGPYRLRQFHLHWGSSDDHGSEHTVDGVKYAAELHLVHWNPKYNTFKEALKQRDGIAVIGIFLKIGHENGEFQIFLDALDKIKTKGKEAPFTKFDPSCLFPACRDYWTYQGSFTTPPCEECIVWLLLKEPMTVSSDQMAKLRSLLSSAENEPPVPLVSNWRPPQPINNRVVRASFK
Sequence of Carbonic anhydrase 4 (P22748 whole entry): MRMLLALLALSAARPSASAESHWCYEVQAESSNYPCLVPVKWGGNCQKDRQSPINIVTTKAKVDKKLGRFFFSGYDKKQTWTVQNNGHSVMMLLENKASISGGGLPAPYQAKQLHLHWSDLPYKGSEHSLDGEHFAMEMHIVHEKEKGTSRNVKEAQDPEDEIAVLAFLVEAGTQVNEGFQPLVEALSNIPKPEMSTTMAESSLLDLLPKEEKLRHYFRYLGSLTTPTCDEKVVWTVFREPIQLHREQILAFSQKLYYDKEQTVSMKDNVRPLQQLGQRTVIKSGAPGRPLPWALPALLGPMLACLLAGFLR
Sequence of Carbonic anhydrase 14 (Q9ULX7 whole entry): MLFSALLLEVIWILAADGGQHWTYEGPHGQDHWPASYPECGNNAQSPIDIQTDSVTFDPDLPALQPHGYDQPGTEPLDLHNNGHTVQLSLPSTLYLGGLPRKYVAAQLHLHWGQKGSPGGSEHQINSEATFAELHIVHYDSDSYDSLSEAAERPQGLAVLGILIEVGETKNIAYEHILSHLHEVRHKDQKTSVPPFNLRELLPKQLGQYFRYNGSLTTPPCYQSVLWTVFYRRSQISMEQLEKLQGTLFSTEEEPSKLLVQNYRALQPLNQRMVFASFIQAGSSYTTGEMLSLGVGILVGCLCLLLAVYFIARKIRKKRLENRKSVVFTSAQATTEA
Sequence of Carbonic anhydrase 13 (Q8N1Q1 whole entry): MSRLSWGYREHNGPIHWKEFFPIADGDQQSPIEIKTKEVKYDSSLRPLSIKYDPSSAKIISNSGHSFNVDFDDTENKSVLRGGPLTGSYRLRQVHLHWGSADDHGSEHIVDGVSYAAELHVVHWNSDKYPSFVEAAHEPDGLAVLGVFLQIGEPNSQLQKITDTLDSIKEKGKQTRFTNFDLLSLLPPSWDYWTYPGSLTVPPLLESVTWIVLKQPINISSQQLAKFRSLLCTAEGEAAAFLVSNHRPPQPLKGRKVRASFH

Ki (Carbonic anhydrase 12 [1]) [µM]	Ki (Carbonic anhydrase 9 [2]) [µM]	Ki (Carbonic anhydrase 15) [µM]	Ki (Carbonic anhydrase 7) [µM]	Ki (Carbonic anhydrase 14) [µM]	Ki (Carbonic anhydrase 2 [3]) [µM]	Ki (Carbonic anhydrase 3) [µM]	Ki [4] [µM]	Ki (Carbonic anhydrase 4) [µM]	Ki [5] [µM]	Ki (Carbonic anhydrase 6) [µM]	Ki (Carbonic anhydrase 13) [µM]	Ki (Carbonic anhydrase 2 [6]) [µM]	Ki (Carbonic anhydrase 1 [7]) [µM]	Ki (Carbonic anhydrase 1 [8]) [µM]	Ki (Carbonic anhydrase 12 [9]) [µM]	Ki (Carbonic anhydrase 9 [10]) [µM]	Compound
9.31	3.4	3.75	7.95	–	–	–	–	–	–	–	–	–	–	–	–	–	Nc1oc2ccc(Cl)cc2c(=O)c1-c1ccc(Cl)cc1
6.49	2.41	1.65	6.75	–	–	–	–	–	–	–	–	–	–	–	–	–	COc1ccc(-c2c(N)oc3ccc(Cl)cc3c2=O)cc1
7.22	4.13	–	–	–	8.71	–	–	–	–	–	–	8.8	1.88	1.89	7.33	4.22	O=c1cc(-c2ccccc2)oc2ccccc12 [FLAVONE]
6.59	5.54	–	–	–	9.3	–	–	–	–	–	–	9.2	5.1	5.21	6.65	5.63	O=c1c(O)c(-c2ccccc2)oc2ccccc12 [FLAVONOL]

Continued, compound first:

Compound	Ki (Carbonic anhydrase 12 [1]) [µM]	Ki (Carbonic anhydrase 9 [2]) [µM]	Ki (Carbonic anhydrase 15) [µM]	Ki (Carbonic anhydrase 7) [µM]	Ki (Carbonic anhydrase 14) [µM]	Ki (Carbonic anhydrase 2 [3]) [µM]	Ki (Carbonic anhydrase 3) [µM]	Ki [4] [µM]	Ki (Carbonic anhydrase 4) [µM]	Ki [5] [µM]	Ki (Carbonic anhydrase 6) [µM]	Ki (Carbonic anhydrase 13) [µM]	Ki (Carbonic anhydrase 2 [6]) [µM]	Ki (Carbonic anhydrase 1 [7]) [µM]	Ki (Carbonic anhydrase 1 [8]) [µM]	Ki (Carbonic anhydrase 12 [9]) [µM]	Ki (Carbonic anhydrase 9 [10]) [µM]
Oc1ccc(C=Cc2cc(O)cc(O)c2)cc1 (mixture of isomers)	8.13	9.53	2.57	8.98	1.95	1.75	6.75	3.24	4.01	2.86	8.63	8.25	–	–	–	–	–
O=c1cc(-c2ccccc2)oc2cc(O)ccc12 [7-HYDROXYFLAVONE]	8.4	4.92	–	–	–	2.24	–	–	–	–	–	–	2.32	3.43	3.37	8.51	4.85
O=c1cc(-c2ccccc2)oc2cc(O)cc(O)c12 [CHRYSIN]	8.96	2.65	–	–	–	4.38	–	–	–	–	–	–	4.31	5.42	5.49	9.07	2.71
